# Test results: the RNAGym collection of RNA variant scans (doi:10.1038/nmeth.2970)
# B1: NELF-E aptamer (parent)
# chain: CCCAACGACUGCCGAGCGAGAUUACGCUUGAGCGCCCCACUGAGGAUGCCCACGGGCGAUUGGGGCACGG
# Variants of: B1
# Experiment: HiTS-RAP
# Details: with NELF-E (Drosophila)
# Outline: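 Kd came from weighted Hill fits to the first binding curve, with intensities normalised to sequencing intensity and averaged per sequence, keeping only fits whose variance was below 1,000,000. That curve was imaged on an Illumina GAIIx flowcell, where sequenced aptamer DNA templates with a T7 promoter and ter site had been transcribed in situ by T7 RNA polymerase and halted by GST-Tus (30 minutes, 37°C). Before each image, clusters equilibrated for 30 minutes at room temperature with NELF-E-mOrange at 0.064 to 1000 nM in HEPES binding buffer.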
row,Variant,Kd [nM]
1,CCCAACGACGGCCGAGCGGGAUUACGCUUGAGCGCCCCACUGAGGAUGCCCACGGGCGAUUGGGGCACGG,5.12
2,CCCAACGACGGCCGAGCGUGAUUACGCUUGAGCGCCCCACUGAGGAUGCCCACGGGCGAUUGGGGCACGG,4.96
3,CCCAACGACCGGCGAGCGAGAUUACGCUUGAGCGCCCCACUGAGGAUGCCCACGGGCGAUUGGGGCACGG,5.94
4,CCCAACGACGGCCGAGCGAGAUUACGCUUGAGCGCCCCACUGUGGAUGCCCACGGGCGAUUGGGGCACGG,75.2
5,CCCAACGACGGCCGAGCGAGAUUACGCUUGAGCGCCCCACUGGGGAUGCCCACGGGCGAUUGGGGCACGG,18.8
6,CCCAACGACGGCCGAGCGAGAUUACGCUUGAGCGCCCCACUGCGGAUGCCCACGGGCGAUUGGGGCACGG,75.8
7,CCCAACGACAGCCGAGCGAGAUUGCGCUUGAGCGCCCCACUGAGGAUGCCCACGGGCGAUUGGGGCACGG,5.63
8,CCCAACGAUUGCCGAGCGAGAUUACGCUUGAGCGCCCCACUGAGGAUGCCCACGGGCGAUUGGGUCACGG,6.78
9,CCCAACGACGGCCGAGCGAGAUUACGCUUGAGCGCCCCACUGAGGAUGCCCACGGGCGAUUGGGGCACGG,4.49
10,CCCAACGACCGCCGAGCGAGAUUACGCUUGAGCGCCCCACUGAGGAUGCCCACGGGCGAUUGGGGCACGG,4.6
11,CCCAACGACAGCCGAGCGAGAUUACGCUUGAGCGCCCCACUGAGGAUGCCCACGGGCGAUUGGGGCACGG,4.9
12,CCCAACGACAGGCGAGCGAGAUUACGCUUGAGCGCCCCACUGAGGAUGCCCACGGGCGAUUGGGGCACGG,6.47
13,CCCAACGAUUGCCUAGCGAGAUUACGCUUGAGCGCCCCACUGAGGAUGCCCACGGGCGAUUGGGGCACGG,6.79
14,CCCAACGAUUGCCAAGCGAGAUUACGCUUGAGCGCCCCACUGAGGAUGCCCACGGGCGAUUGGGGCACGG,6.66
15,CCCAACGACCGCCGAGCGAGAUUACGCUUGAGCGCCCCACUGAGGAUGCCCAUGGGCGAUUGGGGCACGG,3.84
16,CCCAACGACCUCCGAGCGAGAUUACGCUUGAGCGCCCCACUGAGGAUGCCCACGGGCGAUUGGGGCACGG,5.91
17,CCCAACGACGGCCGCGCGAGAUUACGCUUGAGCGCCCCACUGAGGAUGCCCACGGGCGAUUGGGGCACGG,3.77
18,CCCAACGACGGCCGUGCGAGAUUACGCUUGAGCGCCCCACUGAGGAUGCCCACGGGCGAUUGGGGCACGG,5.99
19,CCCAACGACGGCCGGGCGAGAUUACGCUUGAGCGCCCCACUGAGGAUGCCCACGGGCGAUUGGGGCACGG,4.72
20,CCCAACGACAGCCGGGCGAGAUUACGCUUGAGCGCCCCACUGAGGAUGCCCACGGGCGAUUGGGGCACGG,3.62
21,CCCAACGACCGCCGAGCGAGAUGACGCUUGAGCGCCCCACUGAGGAUGCCCACGGGCGAUUGGGGCACGG,5.12
22,CCCAACGACCGCCGAGCGAGAUUACGCUUGAGCGCCCCACUGAGGAUGCCCACGGGCGAUUGGAGCACGG,9.5
23,CCCAACGACAGCCGAGCGAGAUUACGCUUGGGCGCCCCACUGAGGAUGCCCACGGGCGAUUGGGGCACGG,9.84
24,CCCAACGACAGCCGAGCGAGAUUACGCUUGUGCGCCCCACUGAGGAUGCCCACGGGCGAUUGGGGCACGG,5.78
25,CCCAACGAUGGCCGAGCGAGAUUACGCUUGAGCGCCCCACUGAGGAUGCCCACGGGCGAUUGGGGCACGG,5.19
26,CCCAACGACAGCCGAGCGAGAGUACGCUUGAGCGCCCCACUGAGGAUGCCCACGGGCGAUUGGGGCACGG,5.49

row,Variant,Kd [nM]
1,CCCAACGAUUGCCGAGCGAGAUGACGCUUGAGCGCCCCACUGAGGAUGCCCACGGGCGAUUGGGGCACGG,5.63
2,CCCAACGACCGCCGAGCGAGAUUACGCUUGAGCGCCCCACUGAGGAUGCCCACGGGCGAUUGGGGCUCGG,5.45
3,CCCAACGACAGCCGAGCGAGAUUACGCUUGAGCGCCCCACUGAGGAUGCCCAUGGGCGAUUGGGGCACGG,5.03
4,CCCAACGACAUCCGAGCGAGAUUACGCUUGAGCGCCCCACUGAGGAUGCCCACGGGCGAUUGGGGCACGG,7.2
5,CCCAACGACAGCCGAGCGAGAUUACGCUUGAGCGCCCCACUGAGGAUGCCCACGGGCGAUAGGGGCACGG,26
6,CCCAACGACAGCCGAGCGAGAUUACGCUUGAGCGCCCCGCUGAGGAUGCCCACGGGCGAUUGGGGCACGG,11.6
7,CCCAACGACGGCCGAGCGAGAUUCCGCUUGAGCGCCCCACUGAGGAUGCCCACGGGCGAUUGGGGCACGG,4.94
8,CCCAACGACGGCCGAGCGAGAUUUCGCUUGAGCGCCCCACUGAGGAUGCCCACGGGCGAUUGGGGCACGG,6.04
9,CCCAACGACGGCCGAGCGAGAUUGCGCUUGAGCGCCCCACUGAGGAUGCCCACGGGCGAUUGGGGCACGG,5.18
10,CCCAACGAUUGCCGAGCGAGAGUACGCUUGAGCGCCCCACUGAGGAUGCCCACGGGCGAUUGGGGCACGG,5.55
11,CCCAACGACAGCCGAGCGGGAUUACGCUUGAGCGCCCCACUGAGGAUGCCCACGGGCGAUUGGGGCACGG,6.65
12,CCCAACGACAGCCGAGCGAGAUUACGCUUGAGCGCCCCACUGAGGAUGCCCACGGGUGAUUGGGGCACGG,5.96
13,CCCAACGACCGCCUAGCGAGAUUACGCUUGAGCGCCCCACUGAGGAUGCCCACGGGCGAUUGGGGCACGG,4.95
14,CCCAACGACCGCCGAGCGAGAUUACGCUUGAGCGCCCCACUGAGGAUGCCCACGGGCGAUCGGGGCACGG,41.4
15,CCCAACGACCGCCGAGCGAGAUUACGCUUGAGCGCCCCACUGAGGAUGCCCACGGGCGAUAGGGGCACGG,33.1
16,CCCAACGAUUGCCGAUCGAGAUUACGCUUGAGCGCCCCACUGAGGAUGCCCACGGGCGAUUGGGGCACGG,7.34
17,CCCAACGACCGCCGAGCGAGAUUACGCUGGAGCGCCCCACUGAGGAUGCCCACGGGCGAUUGGGGCACGG,6.02
18,CCCAACGACCGCCGAGCGAGAUUACGCUCGAGCGCCCCACUGAGGAUGCCCACGGGCGAUUGGGGCACGG,7.71
19,CCCAACGACAGCCGAGCGAGAUUACGCUUGAGCGCCCCACUGAGGAUGCCCACGGGCGAUUGGGGCGCGG,4.3
20,CCCAACGACAGCCGAGCGAGAUUACGCUUGAGCGCCCCACUGAGGAUGCCCACGGGCGAUUGGGGCUCGG,9.22
21,CCCAACGAUUGCCGAGCGAGAUUACGCUGGAGCGCCCCACUGAGGAUGCCCACGGGCGAUUGGGGCACGG,5.3
22,CCCAACGACAGCGGAGCGAGAUUACGCUUGAGCGCCCCACUGAGGAUGCCCACGGGCGAUUGGGGCACGG,5.83
23,CCCAACGACGGCCGAGCGAGCUUACGCUUGAGCGCCCCACUGAGGAUGCCCACGGGCGAUUGGGGCACGG,4.39
24,CCCAACGACGGCCGAGCGAGUUUACGCUUGAGCGCCCCACUGAGGAUGCCCACGGGCGAUUGGGGCACGG,5.53
25,CCCAACGACGGCCGAGCGAGGUUACGCUUGAGCGCCCCACUGAGGAUGCCCACGGGCGAUUGGGGCACGG,5.45
26,CCCAACGACCGCCGAGCGAGAGUACGCUUGAGCGCCCCACUGAGGAUGCCCACGGGCGAUUGGGGCACGG,5.75

row,Variant,Kd [nM]
1,CCCAACGACCGCCGAGCGAGAUUACGCUUGAGCGCCCCACUGAGGAUGCCCACGGGUGAUUGGGGCACGG,4.92
2,CCCAACGACAGCCGAGCGAGAUUACACUUGAGCGCCCCACUGAGGAUGCCCACGGGCGAUUGGGGCACGG,5.22
3,CCCAACGACAGCCUAGCGAGAUUACGCUUGAGCGCCCCACUGAGGAUGCCCACGGGCGAUUGGGGCACGG,6.38
4,CCCAACGACAGCCAAGCGAGAUUACGCUUGAGCGCCCCACUGAGGAUGCCCACGGGCGAUUGGGGCACGG,7.05
5,CCCAACGACCGCCGAGCGAGAUUACGCUUGAGCGCCCCACUGAGGAUGCCCACGAGCGAUUGGGGCACGG,8.56
6,CCCAACGACCGCCGAGCGAGAUUACGCUUGAGCGCCCCACUGAGGAUGCCCACGUGCGAUUGGGGCACGG,9.22
7,CCCAACGACGGCCGAGCGAGAUUACGCUUGAGCGCCCCUCUGAGGAUGCCCACGGGCGAUUGGGGCACGG,24.6
8,CCCAACGACGGCCGAGCGAGAUUACGCUUGAGCGCCCCCCUGAGGAUGCCCACGGGCGAUUGGGGCACGG,19.7
9,CCCAACGACGGCCGAGCGAGAUUACGCUUGAGCGCCCCGCUGAGGAUGCCCACGGGCGAUUGGGGCACGG,10.1
10,CCCAACGACAGCCGAUCGAGAUUACGCUUGAGCGCCCCACUGAGGAUGCCCACGGGCGAUUGGGGCACGG,5.86
11,CCCAACGACGGCCGAGCGAGAUUACGCUUGUGCGCCCCACUGAGGAUGCCCACGGGCGAUUGGGGCACGG,5.87
12,CCCAACGACGGCCGAGCGAGAUUACGCUUGCGCGCCCCACUGAGGAUGCCCACGGGCGAUUGGGGCACGG,6.21
13,CCCAACGACGGCCGAGCGAGAUUACGCUUGGGCGCCCCACUGAGGAUGCCCACGGGCGAUUGGGGCACGG,6.79
14,CCCAACGACAGCCGAGCGAGAUGACGCUUGAGCGCCCCACUGAGGAUGCCCACGGGCGAUUGGGGCACGG,5.54
15,CCCAACGACAGCCGAGCGAGAUCACGCUUGAGCGCCCCACUGAGGAUGCCCACGGGCGAUUGGGGCACGG,5.46
16,CCCAACGACCGCCGAUCGAGAUUACGCUUGAGCGCCCCACUGAGGAUGCCCACGGGCGAUUGGGGCACGG,5.14
17,CCCAACGACCGCGGAGCGAGAUUACGCUUGAGCGCCCCACUGAGGAUGCCCACGGGCGAUUGGGGCACGG,5.55
18,CCCAACGAUUGCCGAGCGAUAUUACGCUUGAGCGCCCCACUGAGGAUGCCCACGGGCGAUUGGGGCACGG,7.82
19,CCCAACGACCGCCGAGCGAGAUUGCGCUUGAGCGCCCCACUGAGGAUGCCCACGGGCGAUUGGGGCACGG,5.38
20,CCCAACGACAGCCGAGCGAGAUUACGCUCGAGCGCCCCACUGAGGAUGCCCACGGGCGAUUGGGGCACGG,5.24
21,CCCAACGACAGCCGAGCGAGAUUACGCUGGAGCGCCCCACUGAGGAUGCCCACGGGCGAUUGGGGCACGG,5.61
22,CCCAACGAUUGCCGAGCGAGAUUACGCUUGAGCGCCCCACGGAGGAUGCCCACGGGCGAUUGGGGCACGG,5.98
23,CCCAACGAUUUCCGAGCGAGAUUACGCUUGAGCGCCCCACUGAGGAUGCCCACGGGCGAUUGGGGCACGG,5.56
24,CCCAACGACCGCCGAGCGGGAUUACGCUUGAGCGCCCCACUGAGGAUGCCCACGGGCGAUUGGGGCACGG,4.87
25,CCCAACGAUUGCCGAGGGAGAUUACGCUUGAGCGCCCCACUGAGGAUGCCCACGGGCGAUUGGGGCACGG,6.19
